Results taken from ChEMBL document CHEMBL3244105, “Antiparasitic agents. 3. Synthesis and anthelmintic activities of novel 2-pyridinyl-5-isothiocyanatobenzimidazoles” (1979).
The source made the active and inactive calls. The rule behind the calls is not given here.

Key:
Rodentolepis nana [1] = assay: Anthelmintic activity against Hymenolepis nana infected in CF1 mouse assessed as clearance of worm burden assessed as clearance of worm burden at 0.2% dosed through diet for 4 days dosed 16 days post infection by press-plate technique; assay type: functional
In short: (§1)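 Primary oral mouse screen. Compound was given mixed in the diet. Tapeworm (taeniacidal) and N. dubius nematode activity were each scored as percent clearance of worms.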

[2] = test system: gastrointestinal nematodes (Ovis aries); assay: Anthelmintic activity against gastrointestinal nematodes infected in sheep assessed as reduction of fecal egg count at 50 mg/kg, po measured up to 7 days relative to control; set-up: scale not given: the % may be the effect or the level left
[3] = test system: Heligmosomoides polygyrus; assay: Nematocidal activity against Nematospiroides dubius infected in CF1 mouse assessed as clearance of worm burden at 0.2% dosed through diet for 4 days dosed 16 days post infection by press-plate technique; assay type: functional; in short: as §1
[4] = test system: gastrointestinal nematodes (Ovis aries); assay: Anthelmintic activity against gastrointestinal nematodes infected in sheep assessed as reduction of fecal egg count at 200 mg/kg, po measured up to 7 days relative to control; set-up: scale not given: the % may be the effect or the level left
[5] = test system: gastrointestinal nematodes (Ovis aries); assay: Anthelmintic activity against gastrointestinal nematodes infected in sheep assessed as reduction of fecal egg count at 25 mg/kg, po measured up to 7 days relative to control; set-up: scale not given: the % may be the effect or the level left
Taenia pisiformis = assay: Anthelmintic activity against Taenia pisiformis infected in dog assessed as reduction of fecal egg count; assay type: functional, organism-based
Moniezia = assay: Anthelmintic activity against Moniezia sp. infected in sheep assessed as reduction of fecal egg count; assay type: functional
Rodentolepis nana [6] = assay: Anthelmintic activity against Hymenolepis nana infected in CF1 mouse assessed as clearance of worm burden at 0.03% dosed through diet for 4 days dosed 16 days post infection by press-plate technique; assay type: functional, organism-based; in short: as §1
[7] = test system: Heligmosomoides polygyrus; assay: Nematocidal activity against Nematospiroides dubius infected in CF1 mouse assessed as clearance of worm burden at 0.03% dosed through diet for 4 days dosed 16 days post infection by press-plate technique; assay type: functional, organism-based; in short: as §1
[8] = test system: gastrointestinal nematodes (Ovis aries); assay: Anthelmintic activity against gastrointestinal nematodes infected in sheep assessed as reduction of fecal egg count at 43 mg/kg, po measured up to 7 days relative to control; set-up: scale not given: the % may be the effect or the level left

Row | Structure (SMILES) | Activity (Rodentolepis nana [1]) [%] | Activity [2] [%] | Activity [3] | also measured
1 | Cc1ccc(S(=O)(=O)O)cc1.S=C=Nc1ccc2[nH]c(-c3ccccn3)nc2c1 | 100 | 0 | – | –
2 | S=C=Nc1ccc2[nH]c(-c3ccncc3)nc2c1 | 0 | 0 | inactive | –
3 | Cn1c(-c2cccc[n+]2C)nc2cc(N=C=S)ccc21.[I-] | 0 | – | inactive | –
4 | S=C=Nc1ccc2[nH]c(-c3ccccn3)nc2c1 [listing 1 of 2 here] | 100 | 100 | – | Activity [4]: 100%; Activity [5]: 11%
5 | S=C=Nc1cccc2[nH]c(-c3ccccn3)nc12 | 25 | 83 | inactive | –
6 | S=C=Nc1ccc2[nH]c(-c3cscn3)nc2c1 | 100 | – | 90% | –
7 | S=C=Nc1ccc2[nH]c(-c3ccccn3)nc2c1 [listing 2 of 2 here] | – | – | inactive | Activity (Taenia pisiformis): inactive; Activity (Moniezia): inactive
8 | S=C=Nc1ccc2[nH]c(-c3ccccc3)nc2c1 | 100 | 0 | inactive | –
9 | c1ccc(-c2nc3ccccc3[nH]2)nc1 | 0 | 28 | inactive | –
10 | CCCCc1ccc2[nH]c(NC(=O)OC)nc2c1 | – | – | – | Activity (Rodentolepis nana [6]): Active; Activity [7]: Active
11 | S=C=Nc1ccc2[nH]c(-c3cc(Cl)ccn3)nc2c1 | 75 | 0 | inactive | –
12 | Cc1ccnc(-c2nc3cc(N=C=S)ccc3[nH]2)c1 | 25 | 0 | inactive | –
13 | [O-][n+]1ccccc1-c1nc2cc(N=C=S)ccc2[nH]1 | 100 | – | inactive | Activity [8]: 9%
14 | S=C=Nc1cc2nc(-c3ccccn3)[nH]c2cc1Cl | 50 | 15 | inactive | –
15 | S=C=Nc1ccc2[nH]c(-c3cccnc3)nc2c1 | 100 | – | inactive | Activity [4]: 71%
16 | COc1ccnc(-c2nc3cc(N=C=S)ccc3[nH]2)c1 | 75 | 0 | inactive | –
17 | c1ccc(-c2nc3ccccc3[nH]2)cc1 | 25 | 17 | inactive | –
18 | S=C=Nc1ccnc(-c2nc3ccccc3[nH]2)c1 | 50 | 0 | inactive | –
19 | Cc1cccc(-c2nc3cc(N=C=S)ccc3[nH]2)n1 | 75 | 52 | inactive | –
20 | S=C=Nc1ccnc(-c2nc3cc(N=C=S)ccc3[nH]2)c1 | 0 | 0 | inactive | –
21 | Cl.S=C=Nc1ccc2[nH]c(-c3ccccn3)nc2c1 | 75 | 95 | – | –
